The values below come from ChEMBL document CHEMBL4330086, “Synthesis, in silico experiments and biological evaluation of 1,3,4-trisubstituted pyrazole derivatives as antimalarial agents” (Eur J Med Chem, 2019).

Calls of active or inactive are those of the source. The rule behind the calls is not given here.

Data set [1] relates to Plasmodium berghei. Briefly: Anti-plasmodial activity against Plasmodium berghei ANKA infected in mouse assessed as suppression in blood parasitemia level at 0.048 mmol/kg/day, po administered as single dose at 24 hrs time interval from day 1 to day 3 and measured 96 hrs post infection by Giemsa staining based microscopic method relative to control. The class given is functional. Summed up:
(§1)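 Swiss albino mice, five per group, were infected i.v. on day 0 with 0.2 ml of 2 x 10^7 P. berghei ANKA parasitized erythrocytes. Oral dosing at 0.048 mmol/kg/day began 2 h later and repeated daily on days 1-3. The vehicle was 7% Tween and 3% ethanol in water. Giemsa smears were read on day 4 (5 fields of ~100 RBC). Suppression was taken against vehicle controls, and survival was tracked per mouse.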

Data set [2] concerns Plasmodium falciparum. As to the kind of experiment: Anti-plasmodial activity against chloroquine resistant Plasmodium falciparum RKL9 infected in human erythrocytes after 24 hrs by Giemsa staining-based method. The format is functional, organism-based. The note with it: RKL9, 24 h. The method in brief:
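Chloroquine-resistant RKL9 kept in continuous culture (Trager-Jensen). Parasitaemia adjusted to 1-1.5% with fresh human B(+) RBC in RPMI 1640 with 10% AB(+) serum. Two-fold serial dilutions from ethanol stock, duplicate wells, 37°C for 24 h. Giemsa smears scored as schizonts per 100 asexual parasites. Schizont maturation inhibition = 1 − Nt/Nc x 100; IC50 derived.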

Data set [3] relates to Erythrocyte. As to the kind of experiment: Antiinflammatory activity in RBC (unknown origin). The class given is functional.
Data set [4] deals with Erythrocyte. As to the kind of experiment: Antihemolytic activity in RBC (unknown origin). The class given is functional.
For data set [5], the system named is PBMC. As to the kind of experiment: Cytotoxicity against human PBMC assessed as reduction in cell viability after 30 mins by Neutral red dye-based phase-contrast inverted microscopic analysis. The conditions noted are these: 0.5 h. Summed up:
(§2)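 PBMC were isolated from a healthy donor by Ficoll-Hypaque density-gradient centrifugation and exposed to a range of test concentrations. Viability was scored by neutral red uptake, with retained dye taken as proportional to viable cells with intact membranes.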

In data set [6] the test system is PBMC. Briefly: Cytotoxicity against human PBMC assessed as reduction in cell viability at 6.25 ug/ml after 30 mins by Neutral red dye-based phase-contrast inverted microscopic analysis relative to control. The note with it: 0.5 h. The method in brief: as §2
The test system of data set [7] is PBMC. As to the kind of experiment: Cytotoxicity against human PBMC assessed as reduction in cell viability at 25 ug/ml after 30 mins by Neutral red dye-based phase-contrast inverted microscopic analysis relative to control. The note with it: 0.5 h. The method in brief: as §2
Data set [8] has as its system PBMC. As to the kind of experiment: Cytotoxicity against human PBMC assessed as reduction in cell viability at 100 ug/ml after 30 mins by Neutral red dye-based phase-contrast inverted microscopic analysis relative to control. The conditions noted are these: 0.5 h. The method in brief: as §2
Data set [9] is described as follows: Selectivity ratio of IC50 for human PBMC to IC50 for chloroquine resistant Plasmodium falciparum RKL9. The format is toxicity. The conditions noted are these: read-out: Ratio IC50.
The nature of data set [10]: Acute toxicity in mouse up to 150 mg/kg, po after 3 days. The format is organism-based. The conditions noted are these: in vivo, 72 h. Summed up: (§3)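 Male mice, 25-30 g, six per group, fasted overnight and weighed before dosing. Compounds given as suspensions in aqueous 1% gum acacia. Five dose groups per compound. Toxicity signs, body-weight change and deaths recorded over 3 days after administration.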

Data set [11] is described as follows: Acute toxicity in mouse assessed as effect on body weight at 150 mg/kg, po after 3 days. The format is organism-based. The note with it: in vivo, 72 h. The method in brief: as §3
Data set [12] can be described thus: Acute toxicity in mouse assessed as mouse death at 150 mg/kg, po after 3 days. The note with it: in vivo, 72 h. The format is organism-based. The method in brief:
as §3

For data set [13], the system named is Plasmodium berghei. As to the kind of experiment: Anti-plasmodial activity against Plasmodium berghei ANKA infected in mouse assessed as increase in mean survival time at 0.048 mmol/kg/day, po administered as single dose at 24 hrs time interval from day 1 to day 3 and measured 96 hrs post infection. The class given is functional, organism-based. The method in brief:
as §1

In data set [14] the test system is Plasmodium falciparum. As to the kind of experiment: Potency index, ratio of chloroquine phosphate IC50 to compound IC50 for anti-plasmodial activity against chloroquine resistant Plasmodium falciparum RKL9 infected in human erythrocytes. The class given is functional.
The test system of data set [15] is Erythrocyte. Briefly: Antihemolytic activity in RBC (unknown origin) relative to control.
The test system of data set [16] is Erythrocyte. As to the kind of experiment: Antiinflammatory activity in RBC (unknown origin) relative to control.
Data set [17] deals with Erythrocyte. As to the kind of experiment: Antihemolytic activity in RBC (unknown origin) at 20 ug/ml relative to control.
Data set [18] deals with Erythrocyte. As to the kind of experiment: Antihemolytic activity in RBC (unknown origin) at 40 ug/ml relative to control.
Data set [19] relates to Erythrocyte. Briefly: Antiinflammatory activity in RBC (unknown origin) at 20 ug/ml relative to control.
In data set [20] the test system is Erythrocyte. Briefly: Antiinflammatory activity in RBC (unknown origin) at 40 ug/ml relative to control.
Data set [21] deals with Plasmodium berghei. Briefly: Anti-plasmodial activity against Plasmodium berghei ANKA infected in mouse assessed as mean survival time at 0.048 mmol/kg/day, po administered as single dose at 24 hrs time interval from day 1 to day 3 and measured 96 hrs post infection (reference value: 4.33 +/- 0.7 day). The format is functional.
The nature of data set [22]: Selectivity ratio of IC50 for antihemolytic activity in RBC (unknown origin) to IC50 for chloroquine resistant Plasmodium falciparum RKL9. The class given is functional.
The nature of data set [23]: Selectivity ratio of IC50 for antiinflammatory activity in RBC (unknown origin) to IC50 for chloroquine resistant Plasmodium falciparum RKL9. The class given is functional.

Turning to `COc1ccc(-c2nn(-c3ccccc3)cc2C(=O)N/N=C/c2cccc(O)c2)cc1`, the Activity in data set [1] is listed as 97.7%; in [3], 49.03%; in [4] it was 32%; in data set [6], -19.18%; in data set [7] it was 54.42%; in data set [8] it was 12.78%. The Activity result in data set [10] is “Non-Toxic”; in [11], “Non-Toxic”; in data set [12], “Non-Toxic”; in data set [17], 40%; in data set [18], 44%; in data set [19], 54.31%. Further, the Activity in data set [20] was 59.58%. Also, the IC50 was determined as 0.0142 µM in data set [2], 1000 µM in data set [5], 133 µM in data set [15] and 16 µM in data set [16]. Further, the selectivity ratio in [9] turned out to be 70000. The result in [13] was Active. For the same compound, in [14], the “Ratio IC50” value is reported as 13.

On to `CCN(CC)CCCC(C)Nc1ccnc2cc(Cl)ccc12.O=P(O)(O)O.O=P(O)(O)O` (stereo not given) [CHLOROQUINE PHOSPHATE], for which, in data set [1], the Activity was 100%. For the same compound, the MST in data set [21] came to 12.22 days.

Regarding `COc1ccc(-c2nn(-c3ccccc3)cc2C(=O)N/N=C/c2ccc(F)cc2)cc1`, in data set [1], the Activity is listed as 67.81%. Moreover, the MST in [21] amounted to 10.5 days.

With `CCc1nc(N)nc(N)c1-c1ccc(Cl)cc1` [PYRIMETHAMINE], the Activity in data set [1] is listed as 100%. The compound further registered an IC50 in data set [2] of 0.0125 µM. For the same compound, the result in [13] was Active.

Consider `COc1ccc(-c2nn(-c3ccccc3)cc2C(=O)N/N=C/c2cccs2)cc1`, for which, in [1], the Activity was 86.2%. The MST in data set [21] amounted to 11.5 days.

For the compound `COc1ccc(-c2nn(-c3ccccc3)cc2-c2n[nH]c(=S)n2-c2ccccc2)cc1`, the Activity in [1] worked out at 73.56%. In addition, the MST in data set [21] was 7.66 days.

For the compound `C=CCn1c(-c2ccccc2)cs/c1=N/NC(=O)c1cn(-c2ccccc2)nc1-c1ccc(OC)cc1`, the Activity in data set [1] is 71.26%. The MST in [21] turned out to be 7.33 days.

With `COc1ccc(-c2nn(-c3ccccc3)cc2C(=O)N/N=C/c2ccccc2)cc1`, in data set [1], the Activity is reported as 85.05%. For the same compound, the MST in [21] was 9.33 days.

Consider `COc1ccc(-c2nn(-c3ccccc3)cc2C(=O)N/N=C/c2ccncc2)cc1`, for which the Activity in data set [1] came out at 79.31%. For the same compound, in [21], the MST amounted to 8.83 days.

On to `COc1ccc(-c2nn(-c3ccccc3)cc2C(=O)NNC(C)=O)cc1`, for which the Activity in data set [1] turned out to be 63.21%. The MST in [21] is 6.66 days.

With `COc1ccc(-c2nn(-c3ccccc3)cc2C(=O)N/N=C/c2cc(OC)c(OC)c(OC)c2)cc1`, the Activity in data set [1] is on record as 93.1%; in [3] it was 29.69%; in data set [4], 41%; in [6] it was 43%; in [7] it was 60%; in data set [8], 77.93%. For the same compound, the Activity result in data set [10] is “Non-Toxic”; in [11], “Non-Toxic”; in [12] it was “Non-Toxic”; in data set [17], 85%; in data set [18] it was 97.8%; in data set [19] it was 17.52%. The Activity in data set [20] turned out to be 5.34%. Also, the IC50 in [2] amounted to 0.0398 µM; in data set [5], 31.2 µM; in [15], 121 µM; in [16], 52.5 µM. In addition, the Ratio IC50 in data set [22] turned out to be 1700. Also, the selectivity ratio in data set [9] came out at 783. Further, the result in data set [13] was Active.

In the case of `C=CCn1c(-c2cn(-c3ccccc3)nc2-c2ccc(OC)cc2)n[nH]c1=S`, the Activity in [1] worked out at 63.21%. In addition, the MST in data set [21] came out at 5.5 days.

Take `C=CCNC(=S)NNC(=O)c1cn(-c2ccccc2)nc1-c1ccc(OC)cc1`: the Activity in [1] worked out at 70.11%. Besides, in data set [21], the MST was 6.66 days.

On to `C=CCn1c(-c2ccc(Br)cc2)cs/c1=N/NC(=O)c1cn(-c2ccccc2)nc1-c1ccc(OC)cc1`, for which the Activity in data set [1] was determined as 90.8%; in data set [3] it was 35.23%; in [4], 16%; in data set [6], 8.46%; in data set [7], 16.05%; in data set [8], 39.93%. The Activity entry in [10] was “Non-Toxic”; in data set [11] it was “Non-Toxic”; in data set [12] it was “Non-Toxic”; in data set [17] it was 59%; in data set [18], 68%; in data set [19], 57.79%. Further, in [20], the Activity was determined as 80.34%. Moreover, the IC50 in data set [2] was found to be 0.0319 µM; in data set [5] it was 222 µM; in [15], 79.5 µM; in data set [16], 13.7 µM. Also, the outcome in data set [13] was Active.

On to `COc1ccc(-c2nn(-c3ccccc3)cc2C(=O)NNC(=S)Nc2ccccc2)cc1`, for which the Activity in data set [1] turned out to be 73.56%. The MST in data set [21] turned out to be 6.66 days.

Take `COc1ccc(-c2nn(-c3ccccc3)cc2C(=O)N/N=C2/SCC(=O)N2c2ccccc2)cc1`: the Activity in data set [1] is listed as 82.75%. Further, the MST in [21] was determined as 12.83 days.

For `C=CCN1C(=O)CS/C1=N/NC(=O)c1cn(-c2ccccc2)nc1-c1ccc(OC)cc1`, the Activity in data set [1] stood at 79.31%. For the same compound, the MST in data set [21] was found to be 11.33 days.

On to `COc1ccc(-c2nn(-c3ccccc3)cc2C(=O)N/N=c2/scc(-c3ccc(Br)cc3)n2-c2ccccc2)cc1`, for which, in [1], the Activity was determined as 81.6%. For the same compound, in [21], the MST came to 11.66 days.

Consider `COc1ccc(-c2nn(-c3ccccc3)cc2C(=O)N/N=c2/scc(-c3ccccc3)n2-c2ccccc2)cc1`, for which the Activity in data set [1] is given as 97.7%; in [3], 56.11%; in [4], 41%; in [6] it was -6.2%; in [7], -1.63%; in data set [8], 48.27%. The Activity result is “Non-Toxic” in data set [10]; “Non-Toxic” in [11]; “Non-Toxic” in [12]; 79% in [17]; 99.8% in data set [18]; 81.19% in data set [19]. Besides, the Activity in data set [20] came out at 106.28%. The IC50 in data set [2] turned out to be 0.0492 µM; in data set [5], 190 µM; in data set [15], 138 µM; in data set [16] it was 3.49 µM. The Ratio IC50 in [23] was determined as 71. Besides, the outcome in data set [13] was Active.

Turning to `COc1ccc(-c2nn(-c3ccccc3)cc2C(=O)NNC=O)cc1`, the Activity in data set [1] is reported as 70.11%. Moreover, in data set [21], the MST was 6.66 days.

Usually IC50 stands for the point on the concentration scale where inhibition reaches its midpoint.
